Laboratory results from publication PMC9056355 (RSC Advances, 2020).

Columns and labels:
[1] = test system: mice (immobility in FST); assay: Forced swimming test; type: in vivo, Kunming mice; details: for Antidepressant activity in FST, significance compared with the control group: mice, 40 mg kg^-1; for Relationship between dose and antidepressant activity in FST: mice, 10, 20 and 40 mg kg^-1 (Fig. 3)
How it was run: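 Kunming mice (18–22 g) with free access to food and water; test compound in 0.5% methylcellulose or DMSO, given by intraperitoneal or subcutaneous injection at 40 mg kg−1; fluoxetine as positive control; test time 0.5 h. Read-out is immobility duration (s) and DID (%), compared with the control group by one-way ANOVA. A dose series of 10, 20 and 40 mg kg−1 was also run.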

[2] = molecular target: T1, 5-HT1A receptor (Homo sapiens, UniProt P08908); assay: biochemical
T1 sequence (P08908 1-422): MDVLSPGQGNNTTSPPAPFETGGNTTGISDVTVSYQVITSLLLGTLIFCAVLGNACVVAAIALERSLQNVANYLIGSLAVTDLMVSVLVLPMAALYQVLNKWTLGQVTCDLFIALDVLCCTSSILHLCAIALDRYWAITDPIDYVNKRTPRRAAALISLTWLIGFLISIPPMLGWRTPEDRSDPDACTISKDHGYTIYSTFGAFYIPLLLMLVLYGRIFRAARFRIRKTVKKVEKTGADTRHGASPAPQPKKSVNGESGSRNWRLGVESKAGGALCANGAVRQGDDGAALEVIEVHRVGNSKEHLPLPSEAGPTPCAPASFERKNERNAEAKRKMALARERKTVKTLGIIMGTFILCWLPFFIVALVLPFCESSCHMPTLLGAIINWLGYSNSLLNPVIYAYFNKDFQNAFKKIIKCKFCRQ

[3] = test system: spontaneous locomotor activity of mice; assay: Open-field test; type: in vivo; details: 40 mg kg^-1, administered 1 h before the test, n = 8 (Fig. 6)
How it was run: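 Kunming mice given test compound at 40 mg kg−1 (0.5% methylcellulose or DMSO vehicle; intraperitoneal or subcutaneous) 1 h before placement in a novel open field. Spontaneous activity is counted as line crossings (locomotion), rearing (standing on hind legs) and grooming. n = 8 per group, values as mean ± SEM.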

[4] = test system: 5-HT concentration in the mice brain; assay: Determination of brain 5-HT concentration by ELISA; type: in vivo; details: 40 mg kg^-1, 1 h after administration, n = 8 (Fig. 5)
[5] = test system: mice (immobility in TST); assay: Tail suspension test; type: in vivo; details: 40 mg kg^-1, n = 8 (Fig. 4)
How it was run: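 Tail suspension test in Kunming mice (18–22 g), used as a second behavioural-despair model to confirm FST findings. Test compound at 40 mg kg−1 in 0.5% methylcellulose or DMSO, injected intraperitoneally or subcutaneously; fluoxetine at the same dose as positive control. Groups compared with control by one-way ANOVA.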

| Ki [2] [nM] | SMILES | Antidepressant activity in FST, significance compared with the control group [1] | other results |
| --- | --- | --- | --- |
| – | O=C1CCc2ccc(OCc3nnc(SCc4ccc(F)cc4)o3)cc2N1 [Compound 5f, 7-((5-((4-Fluorobenzyl)thio)-1,3,4-oxadiazol-2-yl)methoxy)-3,4-dihydroquinolin-2(1H)-one] | significant | – |
| 1.77 ± 0.14 | O=C1CCc2ccc(OCc3nnc(SCc4ccc(Cl)cc4)o3)cc2N1 [Compound 5g, 7-((5-((4-Chlorobenzyl)thio)-1,3,4-oxadiazol-2-yl)methoxy)-3,4-dihydroquinolin-2(1H)-one] | – | – |
| 2.73 ± 0.22 | O=C1CCc2ccc(OCc3nnc(SCc4ccc(C(F)(F)F)cc4)o3)cc2N1 [Compound 5h, 7-((5-((4-Trifluoromethylbenzyl)thio)-1,3,4-oxadiazol-2-yl)methoxy)-3,4-dihydroquinolin-2(1H)-one] | – | – |
| 2.01 ± 0.18 | CC(=O)Nc1cccc(OCc2nnc(SCc3ccccc3Cl)o2)c1 [Compound 10e, N-(3-((5-((2-Chlorobenzyl)thio)-1,3,4-oxadiazol-2-yl)methoxy)phenyl)acetamide] | high significant | – |
| – | CC(=O)Nc1cccc(OCc2nnc(SCc3cccc(Cl)c3)o2)c1 [Compound 10f, N-(3-((5-((3-Chlorobenzyl)thio)-1,3,4-oxadiazol-2-yl)methoxy)phenyl)acetamide] | significant | – |
| 1.68 ± 0.13 | CC(=O)Nc1cccc(OCc2nnc(SCc3ccc(Cl)cc3)o2)c1 [Compound 10g, N-(3-((5-((4-Chlorobenzyl)thio)-1,3,4-oxadiazol-2-yl)methoxy)phenyl)acetamide] | high significant | Relationship between dose and antidepressant activity in FST [1]: as the dose increases, the antidepressant activity increases; Exploratory activity in open-field test (crossing, rearing, grooming) [3]: no significant difference; Effect on brain 5-HT concentration [4]: significantly (p < 0.05) increased the 5-HT concentration; Antidepressant activity in TST [5]: highly significant |
| 4.14 ± 0.16 | CC(=O)Nc1cccc(OCc2nnc(SCc3ccc(C(F)(F)F)cc3)o2)c1 [Compound 10j, N-(3-((5-((4-Trifluoromethylbenzyl)thio)-1,3,4-oxadiazol-2-yl)methoxy)phenyl)acetamide] | high significant | – |
| – | CC(=O)Nc1cccc(OCc2nnc(SCc3ccc(C)cc3)o2)c1 [Compound 10m, N-(3-((5-((4-Methylbenzyl)thio)-1,3,4-oxadiazol-2-yl)methoxy)phenyl)acetamide] | significant | – |
| – | CNCCC(Oc1ccc(C(F)(F)F)cc1)c1ccccc1 (centres unmarked) [Fluoxetine, reference compound] | – | Relationship between dose and antidepressant activity in FST [1]: as the dose increases, the antidepressant activity increases; Effect on brain 5-HT concentration [4]: significantly (p < 0.05) increased the 5-HT concentration |
